Most compounds without a hit are left out; they make up all but 4.2% or so of the library.
ANO1 block: blocks the mouse calcium-activated chloride channel TMEM16A; Q8BHY3; 310,000 tested, 1.2% active; normalized B-score (activity score, 25-100; higher = stronger inhibition) at 10 µM; HEK293 TMEM16A/YFP iodide influx fluorescence, ionomycin;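 active means ratio plate-corrected score three or more library SD toward inhibition, starting fluorescence score within five deviations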;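 further: score derived from kinetic fluorescence span divided by baseline fluorescence per well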
Target sequence (Q8BHY3 whole entry, looked up): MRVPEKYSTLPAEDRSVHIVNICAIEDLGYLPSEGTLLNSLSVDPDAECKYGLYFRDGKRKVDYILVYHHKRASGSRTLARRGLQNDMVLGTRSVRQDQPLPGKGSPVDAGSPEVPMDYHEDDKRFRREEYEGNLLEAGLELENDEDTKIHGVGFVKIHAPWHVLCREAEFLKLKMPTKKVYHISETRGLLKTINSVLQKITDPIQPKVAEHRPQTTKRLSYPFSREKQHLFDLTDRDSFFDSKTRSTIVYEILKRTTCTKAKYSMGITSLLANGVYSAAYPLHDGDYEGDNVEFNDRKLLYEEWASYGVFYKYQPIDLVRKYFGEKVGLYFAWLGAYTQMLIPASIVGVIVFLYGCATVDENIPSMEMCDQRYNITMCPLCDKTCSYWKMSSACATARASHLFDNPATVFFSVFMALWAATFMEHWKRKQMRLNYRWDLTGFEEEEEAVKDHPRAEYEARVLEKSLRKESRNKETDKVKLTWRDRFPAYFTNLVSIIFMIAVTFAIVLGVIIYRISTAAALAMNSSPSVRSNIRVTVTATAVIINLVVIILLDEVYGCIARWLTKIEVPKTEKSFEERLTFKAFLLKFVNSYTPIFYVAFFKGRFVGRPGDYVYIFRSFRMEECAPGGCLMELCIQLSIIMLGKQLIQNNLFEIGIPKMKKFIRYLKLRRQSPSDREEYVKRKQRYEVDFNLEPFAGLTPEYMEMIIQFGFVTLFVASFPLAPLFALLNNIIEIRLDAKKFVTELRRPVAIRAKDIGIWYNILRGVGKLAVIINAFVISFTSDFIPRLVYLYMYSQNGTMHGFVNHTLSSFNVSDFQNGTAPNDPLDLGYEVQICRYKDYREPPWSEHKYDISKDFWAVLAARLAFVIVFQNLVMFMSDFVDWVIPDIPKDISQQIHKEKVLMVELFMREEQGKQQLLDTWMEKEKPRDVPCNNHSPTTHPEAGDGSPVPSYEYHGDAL
UPR CHOP act: activators of apoptotic arm of unfolded protein response (CHOP) | CHO-CHOP luciferase reporter, UPR activation, luminescence; percent of tunicamycin response over DMSO baseline | 330,000 tested, 0.34% active | AID 449763 | activation, % at 10 µM;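 active means at 10 µM dose, activation of 40% or more, normalized to positive control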
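Assay system: CHO-CHOP cells, stable luciferase reporter of PERK-eIF2a-CHOP signalling / Buffer or medium: F12 plus 10% serum / Compound dosing: one dose, 10 µM in 0.5% DMSO / Times: 6 h compound treatment, 37 °C / Technique: luciferase luminescence / Read-out: % reporter activation, DMSO baseline versus tunicamycin full activation / Benchmarks: tunicamycin and DMSO controls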
Hep lipid drop: modulators of hepatic lipid droplet formation | AML12 mouse hepatocytes, oleate lipid droplets, BODIPY imaging | inhibition, % at 6.5 µM | 240,000 tested, 0.4% active | AID 1656;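 active means lipid droplet intensity inhibited by at least 50%, with more than 500 cells counted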
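Material – AML12 mouse liver cells · Also added – oleate loading, 100 µM · Compound dosing – 6.5 µM single-point dosing · Times – overnight treatment with compound plus oleate · Measured by – fluorescence imaging, 20x objective, two fields per well · Read-out – percent inhibition of filter-corrected integrated lipid droplet intensity per well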
UPR XBP1 act: activators of adaptive arm of unfolded protein response (XBP1); CHO-XBP1 luciferase reporter, IRE1-XBP1 UPR activation, luminescence; percent of tunicamycin response, DMSO as zero; activation, % at 20 µM; 330,000 tested, 0.33% active;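 active means versus positive control, 20 µM dose yields 30% or more activation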
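Material: CHO-XBP1 cells stably carrying IRE1-XBP1-driven luciferase reporter / Amount: 1000 cells per well / Compound: 20 µM, 1% DMSO / Times: 6 h treatment, 37 °C / Detection: luciferase luminescence / Measure: % activation of reporter signal versus tunicamycin and DMSO controls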
ANO1 activ: activates or potentiates the mouse TMEM16A chloride channel | Q8BHY3 | HEK293 TMEM16A/YFP-H148Q/I152L, iodide quench fluorescence; hits give low values | B-score at 10 µM | 340,000 tested, 0.3% active | AID 623877;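 active means fluorescence-ratio B-score plate-corrected deviation score at least 3 library SD below zero, with starting fluorescence score within 5 deviations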;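 further: channel opened by trigger with iodide after compound preincubation; score built on the fluorescence ratio of max minus min over baseline; more negative score means more quench and so TMEM16A activation or potentiation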
CHOP inhibitor: inhibitors of CHOP induction in ER stress response; 220,000 tested, 3.8% active; AID 2732; CHO-K1 CHOP-promoter luciferase, tunicamycin-induced, 15-18 h; inhibition, % at 10 µM;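 active means compounds that reduced the stress-induced luciferase reporter signal by more than about 70% of percent inhibition, limit read from the data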
Numbers stand for hits; n = inactive; x = not tested or not shown.

SMILES | ANO1 block | UPR CHOP act | Hep lipid drop | UPR XBP1 act | ANO1 activ | CHOP inhibitor
Cc1nc2c(Br)cc(Br)cc2cc1O | n | n | n | n | n | 81.0
COc1cc2c(cc1NC(=O)CN(C)Cc1nc3ccccc3c(=O)[nH]1)oc1ccccc12 | n | n | x | n | n | 74
Cc1cn2c(N)c(C=C3C=C(Cl)C(=O)C(Cl)=C3)c(=O)nc2s1 | x | n | n | n | -6.78 | n
COc1ccc(-c2nc3ccccc3c(=O)n2NC(=O)Cc2ccccc2)cc1 | n | n | n | n | n | n
Cn1c(O)c(N=NC(=S)Nc2ccccc2F)c2cc(S(=O)(=O)N3CCOCC3)ccc21 | x | x | n | x | n | n
Cc1cccc(Sc2c(C=O)c3ccccc3n2C)c1 | 25 | n | x | n | n | n
Cc1ccc(C(=O)Nc2onc(C)c2C#N)cc1 | n | n | n | n | n | n
Fc1ccc2c(c1)C(c1ccc(N3CCOCC3)cc1)=NNC(c1cccs1)=N2 | n | n | n | n | n | n
O=C(COC(=O)CCSc1ccccc1Cl)Nc1ccc(F)cc1F | n | n | n | n | n | 72
COc1cccc2c1C(=O)O/C2=C/c1ccc2c(c1)OCO2 | n | n | n | n | n | 85
O=C1C=CCC(/C=C/c2ccccc2)O1 (centres undefined) | n | n | x | n | x | n
O=C(Nc1ccc(Br)cc1Cl)NC1CC1 | n | n | n | n | n | n
Cc1cccc(N2CN(S(=O)(=O)c3cccc([N+](=O)[O-])c3)c3nc4ccccc4nc32)c1 | x | n | x | n | n | x
CC(C)C[C@H](NC(=O)c1nc[nH]c1C(=O)NCC(=O)OCc1ccccc1)C(=O)OC(C)(C)C | n | n | n | n | -15 | x
O=C(CSc1nnc(CCCO)n1-c1ccccc1)Nc1nccs1 | n | n | x | n | n | 85.3
COc1ccc(CN2CC(C(=O)NCCCN3CCCC(C)C3)CC2=O)cc1 (centres undefined) | n | n | n | n | n | x
O=C(NC(Nc1nc2ccc([N+](=O)[O-])cc2s1)(C(F)(F)F)C(F)(F)F)c1cccnc1 | 100 | n | n | n | n | 90.3
CCN(c1ccccc1)c1ncnc2c1cnn2-c1ccccc1 | n | n | x | n | n | 79.5
